Source: PubChem BioAssay (several laboratories)
CSN inh = inhibitors of CSN-mediated cullin deneddylation, primary screen, biochemical, fluorescence polarization, uHTS; COP9 signalosome complex subunit 5 (Homo sapiens), Q92905; Purified CSN, SCF-Nedd8-OG deneddylation; inhibition, % at 12.5 µM; hit rate 0.38% among 360,000; AID 651999, 2013;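 active = pattern-corrected inhibition above about 35%, with an unprinted fluorescence ratio check between 0.5 and 1.5, limit read from the data, passing the limit was not always enough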;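 also: 0% = enzyme with substrate and 100% = substrate without enzyme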
Target sequence (Q92905 whole entry, looked up, one chain of several): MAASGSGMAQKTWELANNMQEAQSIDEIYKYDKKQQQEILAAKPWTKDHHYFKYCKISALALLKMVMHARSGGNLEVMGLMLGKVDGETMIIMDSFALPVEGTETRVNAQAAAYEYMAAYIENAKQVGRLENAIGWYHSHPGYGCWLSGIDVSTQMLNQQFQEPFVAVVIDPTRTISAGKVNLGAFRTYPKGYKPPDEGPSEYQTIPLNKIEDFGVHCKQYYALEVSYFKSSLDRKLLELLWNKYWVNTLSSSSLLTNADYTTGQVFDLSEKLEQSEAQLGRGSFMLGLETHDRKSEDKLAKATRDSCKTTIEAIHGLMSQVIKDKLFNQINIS
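Material: purified human Csn5 enzyme expressed in HEK293T cells / Medium: Tris buffer pH 7.5, NaCl, DTT, Tween-20, trehalose, ovalbumin / Compound dosing: 12.5 µM single point / Schedule: 90 min incubation of compound, enzyme and substrate at room temperature / Signal: fluorescence polarization of the substrate / Control set: no-enzyme wells high, enzyme-with-substrate wells low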
TPT1 inhibitor = Candida albicans TPT1 enzyme inhibitors, primary screen, biochemical, fluorescence polarization | tRNA 2'-phosphotransferase TPT1 (Candida albicans SC5314) | recombinant caTPT1, FP RNA substrate dephosphorylation | inhibition, % at 5 µM | hit rate 0.81% among 300,000 | AID 1962, 2009;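 active = inhibition above the mean of all tested compounds plus 3 SD, set per screening campaign, cut at about 24% in these data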;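 also: plate controls were DMSO alone for no effect and ferristatin control at 100 nM for full effect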
IDE cell inh = human IDE inhibitors in live cells, primary screen, fluorescence polarization, HEK cells, FAbetaB substrate; Insulin-degrading enzyme (Homo sapiens), P14735; FAbetaB cleavage; inhibition, % at 5.59 µM; hit rate 0.41% among 320,000;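 active = percent inhibition above the average of all tested compounds plus 3 SD, set per screening campaign, cut at about 16% in these data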;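 also: IDE supplied by intact live HEK cells; FP after avidin binding of uncleaved biotin substrate so inhibition keeps polarization high; 0% = DMSO wells and 100% = 60 µM reference IDE inhibitor Ii1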
HNF4A DNA FP = change in binding of human HNF4A to DNA, primary screen, biochemical, fluorescence polarization, FITC-DNA. Hepatocyte nuclear factor 4-alpha (Homo sapiens), P41235. 1 h. activity change, % at 10 µM. hit rate 0.3% among 360,000; in the data active = activity change above about 30%, passing the limit was not always enough
IDE act = human IDE activators in live cells, primary screen, fluorescence polarization, HEK cells, FAbeta-B substrate | FAbeta-B cleavage; 0% vehicle, 100% cell-free pure enzyme wells | activation, % at 5.96 µM | hit rate 0.073% among 340,000 | AID 493087, 2011;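 active = activation above the mean of all tested compounds plus 3 SD, set per screening campaign, cut at about 17% in these data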
The depositor's hits bear a star; . = no result given. The list is not random: actives were taken first. Their share in the collection is about 1.4%.

SMILES	CSN inh	TPT1 inhibitor	IDE cell inh	HNF4A DNA FP	IDE act
CN1\C(=C/C=C/C=C/C=[N+](C)C)C(C)(C)c2ccccc21	120.2	.	.	101.6*	-81.8
CCCCNC(=O)c1nc(-c2cccnc2OC)oc1-c1ccc(Cl)cc1	2.8	.	.	1.7	.
CN1CCN(C2=CC3=CC(=C(C#N)C#N)CCC3CC2)CC1 (stereo not drawn)	-102.1	.	.	-101.2	13.1
Cc1cc(-c2csc(NC(=O)c3ccc(C#N)cc3)n2)c(C)n1Cc1ccco1	40.6*	9.1	5.9	6.1	4.3
O=C(Nc1ccc(F)cc1)N(Cc1ccco1)Cc1cc2cc3c(cc2[nH]c1=O)OCO3	-2.3	0.0	-1.1	41.9*	2.4
O=C(c1ccco1)N1CCN(c2ncnc3c2[nH]c2ccc(Cl)cc23)CC1	.	1.1	67.5*	.	.
O=C1c2ccccc2C(Nc2ccc3nc(-c4cccnc4)[nH]c3c2)N1Cc1ccco1 (stereo not drawn)	-1.8	-7.2	-9.2	-0.8	18.4*
Cc1ccc(OCC(=O)OCC(=O)c2cccc([N+](=O)[O-])c2)cc1C	4.1	-1.1	1.9	2.5	4.3
O=C(O)C(=O)/C(=C\c1ccccc1)c1ccc2ccccc2n1	2.3	29.6*	3.3	2.5	-4.2
CCOC(=O)c1cc(C)sc1/N=C/C1C(=O)CC(C)(C)CC1=O	2.6	-0.9	-12.3	-0.2	1.2
Cc1ccc(C(=O)N=c2sccn2C)cc1S(=O)(=O)N1CCOCC1	-0.4	-3.4	4.8	37.3*	5.0
O=C(CCCN1C(=O)/C(=C/c2cccs2)SC1=S)Nc1cccc(C(=O)O)c1	2.8	4.0	7.3	-5.6	4.8
Cc1ccc(NC(=O)N2CCOCC2)cc1NC(=O)N1CCOCC1	1.7	.	.	3.5	.
COc1ccc(CNC(=O)CCS(=O)(=O)c2ccc3nc(C)sc3c2)cc1	-1.2	.	.	0.7	.
COc1nnc(-c2ccc(N3CCCCC3)c(N)c2)c2ccccc12	110.1*	-2.3	0.6	5.4	4.1
Cc1ccccc1NC(=S)Nc1cccc2cnccc12	29.4	-1.4	-1.4	2.9	0.1
CCOC(=O)c1c(/N=C/c2ccc(OC)cc2O)sc2c1CCN(C)C2	5.3	-4.2	2.4	6.7	5.7
O=C(Nc1ccc(F)cc1)C(c1ccnc2ccccc12)N1CCN(CC(=O)N2CCCC2)CC1 (stereo not drawn)	-0.6	.	.	0.6	.
CNc1ccc2c3c(cccc13)C(=O)N(C)C2=O	-73.6	-62.6	-32.2	-91.0	58.7*
CN1CCc2c(sc(/N=C/c3c[nH]c4ccccc34)c2C(N)=O)C1	115.5*	2.2	-2.0	31.9	.
Nc1nc(-c2ccc(Oc3ccccc3)cc2)c(CC(=O)O)s1	41.9*	.	.	11.3	-2.0
CSCCC(C(=O)NCc1ccccc1)n1c(-c2ccc3c(c2)CCO3)nc2ccccc21 (stereo not drawn)	-4.0	.	.	-1.4	.
O=[N+]([O-])c1cccc(/C=N/N2CCN(Cc3ccccc3)CC2)c1	5.3	-4.5	2.4	-2.2	-4.0
Cc1ccc2c(c1)N(Cc1cccc(C#N)c1)C=NS2(=O)=O	99.7*	-2.1	1.9	-1.8	1.2
C[C@@]12CC(=O)NC1N(C(=O)c1ccccc1)C(c1ccccc1OC(=O)c1ccccc1)C2 (stereo partly drawn)	-0.1	-2.1	-1.2	36.4*	2.2
SMILES	CSN inh	TPT1 inhibitor	IDE cell inh	HNF4A DNA FP	IDE act
Cn1c(CN2CCOCC2)nnc1SCC(=O)Nc1ccc([N+](=O)[O-])cc1O	-0.5	-1.0	-15.7	-0.8	23.7*
CCOc1ccc(-n2c(SCC(=O)N3CCc4ccccc43)nnc2-c2c[nH]c3ccccc23)cc1	140.7*	0.3	-1.2	37.5*	13.2
COC(=O)[C@]12CCCCC=C1N(CCc1ccc(OC)c(OC)c1)C(=O)[C@H](CC(=O)NCc1cccc(C(F)(F)F)c1)C2	0.0	.	.	2.4	.
N#CC(C#N)=C1C=C2C=C(N3CCCCCC3)CCC2CC1 (stereo not drawn)	-78.4	.	.	-93.5	46.9*
CCOC(=O)c1c(NC(=O)CSc2cccc[n+]2[O-])sc(C(=O)Nc2ccccc2)c1C	104.8*	17.3	8.3	5.6	-8.6
O=C(c1ccc2c(c1)OCO2)[C@@H]1[C@@H]2C(=O)N(C3CCCCC3)C(=O)[C@@H]2C2c3ccccc3C=CN21 (stereo partly drawn)	-0.1	.	.	1.2	-8.1
Cn1c(/C=C/c2ccc([N+](=O)[O-])o2)nc2ccccc2c1=O	28.5	-39.8	3.2	59.5*	5.1
CCCC(=O)Nc1cc(-c2nnc(OC)c3ccccc23)ccc1N1CCCCC1	.	-1.2	0.6	.	.
CCCCn1nnnc1C(c1cc2ccccc2o1)N(CCN(C)C)Cc1ccccc1 (stereo not drawn)	-2.7	.	.	7.6	.
C#CCOCCOCCOCCNc1nc(N2CCN(C(=O)CCCCCCCCCCNC(=O)[C@H]([C@@H](C)CC)n3cc(CCCCN=C(N)N)nn3)CC2)nc(N2CCN(C(=O)CCCCCCCCCCNC(=O)[C@H](CCCCN)n3cc(C[C@@H](C)CC)nn3)CC2)n1	.	-0.1	-6.3	.	.
CCCC[C@@H]1Cc2[nH][nH]c(=O)c2[C@H](c2ccc(C(C)C)cc2)O1	2.5	.	.	-1.1	.
COc1ccccc1OCC(=O)NNC(=O)Nc1ccc(Cl)cc1	-5.1	6.8	4.3	4.7	4.1
CCCN1CCc2c(sc(NC(=O)c3ccc(S(=O)(=O)N4CCN(C(=O)OCC)CC4)cc3)c2C(N)=O)C1	52.5*	156.5*	11.4	91.5*	-8.5
N#Cc1cc2cc3c(cc2nc1Cl)OCCO3	61.2*	.	.	18.0	.
COC(=O)[C@H](CC(C)C)NC(=O)CC[C@H]1O[C@@H](n2cc(C)c(=O)[nH]c2=O)C[C@@H]1O	6.2	.	.	0.2	.
CCOC(=O)N1CCN(C(C(=O)NC2CCCC2)C(C)C)CC1 (stereo not drawn)	1.2	.	.	-6.0	.
O=C(NCCCCc1ccccc1)c1cccc(NC(=O)C2CC2)c1	5.8	.	.	-1.5	1.8
CCC(=O)Oc1ccc(C(=O)Nc2ccc3c(c2)C(=O)N(C2CCCCC2)C3=O)cc1	-1.1	-1.9	2.8	38.7*	1.0
CCc1ccc2nc3sc(C(=O)N4CCc5ccccc54)c(N)c3cc2c1	.	0.6	0.2	.	.
C#CCOCCOCCOCCNc1nc(N2CCN(C(=O)CCCCCCCCCCNC(=O)[C@H](CCCCN)n3cc(CCCC(=O)O)nn3)CC2)nc(N2CCN(C(=O)CCCCCCCCCCNC(=O)[C@H](CCCN=C(N)N)n3cc(C[C@@H](C)CC)nn3)CC2)n1	5.6	1.8	5.0	28.8	25.9*
C#CCOCCOCCOCCNc1nc(N2CCN(C(=O)CCCCCCCCCCNC(=O)[C@H](CCCCN)n3cc(CCO)nn3)CC2)nc(N2CCN(C(=O)CCCCCCCCCCNC(=O)[C@H](CCCCN)n3cc(CCO)nn3)CC2)n1	103.6*	0.0	6.4	130.5	9.6
COc1ccc(/C=C/c2nc3sc4c(c3c(=O)o2)CCC4)cc1	109.7	-2.5	0.1	190.8	4.9
C[C@@H]1CN([C@@H](C)CO)C(=O)c2ccccc2-c2ccccc2CO[C@@H]1CN(C)S(=O)(=O)c1ccc(C(F)(F)F)cc1	1.4	.	.	-0.3	.
O=C1C=C(c2ccc(-c3ccccc3)cc2)C[C@@H](c2ccc3c(c2)OCO3)C1	-2.0	.	0.6	-3.2	42.7*
